Type in all cases: functional
The subject of assay [1] is Mus musculus. Nature of the assay: Activity against maximal electroshock seizures in mice, 4 hr following oral administration of 75 mg/kg. Summed up:
(§1)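 Mouse maximal electroshock seizure test. An electric shock is applied through corneal electrodes, and block of the hind-limb tonic-extensor seizure is scored. Compounds are given orally, usually to 10 mice per group, and tested 4 h after dosing. The result is reported as percent of dosed animals protected at the stated dose.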

Assay [2] concerns Mus musculus. Nature of the assay: Activity against maximal electroshock seizures in mice, 4 hr following oral administration of 300 mg/kg of compound. An outline of the steps: as §1
Assay [3] relates to Mus musculus. Nature of the assay: Effective dose against maximal electroshock seizures in mice, at 4 hr following oral administration of 10 mg/kg of compound.
Assay [4] has as its system Mus musculus. Nature of the assay: Inhibition of maximal electroshock seizures in mice, 4 hr following 10 mg/kg p.o. administration. The note with it: route oral. An outline of the steps: as §1
For orientation: The maximal electroshock test induces tonic seizures with an electrical stimulus.

The subject of assay [5] is Mus musculus. Nature of the assay: Activity against maximal electroshock seizures in mice, 4 hr following oral administration of 35 mg/kg of compound. An outline of the steps: as §1
Assay [6] deals with Mus musculus. Nature of the assay: Activity against maximal electroshock seizures in mice, 4 hr following oral administration of 75 mg/kg of compound. An outline of the steps:
as §1

Molecules are shown by their SMILES.

`CC1(C)O[C@H]2[C@@H]3OC(=S)O[C@@H]3CO[C@@]2(COS(N)(=O)=O)O1` returned a Block in the assay with Mus musculus [1] of 12.5%.
With `CC1(C)O[C@H]2[C@H]3C(CO[C@@]2(COS(N)(=O)=O)O1)C3(Cl)Cl` (stereo partly specified), the Block with Mus musculus [1] worked out at 0%.
Take `CC(=O)NS(=O)(=O)OC[C@@]12OC[C@H]3OC(C)(C)O[C@H]3[C@@H]1OC(C)(C)O2`: the Block in the assay on Mus musculus [1] came to 30%.
Turning to `CC(OS(N)(=O)=O)[C@@]12OC[C@H]3OC(C)(C)O[C@H]3[C@@H]1OC(C)(C)O2` (stereo partly specified), the Block in the assay with Mus musculus [1] is given as 0%.
`NS(=O)(=O)OC[C@@]12CCC=C[C@@H]1CCC2` returned a Block in the assay on Mus musculus [1] of 0%.
Regarding `CCC1(CC)O[C@@H]2[C@@H](CO[C@@]3(COS(N)(=O)=O)OC(CC)(CC)O[C@@H]23)O1`, the values for the Block in the assay on Mus musculus [2] and in the assay on Mus musculus [1] were 70% and 0%, respectively.
Usually ED50 stands for the dose that gives a 50% effect, or the effect in half of the subjects. High values mean a need for a large dose, low ones an effect at a small dose. `CC1(C)O[C@H]2[C@@H]3OS(=O)O[C@@H]3CO[C@@]2(COS(N)(=O)=O)O1` (stereo partly specified) returned an ED50 in the assay on Mus musculus [3] of 5.7 mg/kg.
`CC1(C)O[C@H]2[C@@H]3OC(C(F)(F)F)(C(F)(F)F)O[C@@H]3CO[C@@]2(COS(N)(=O)=O)O1` gave a Block in the assay on Mus musculus [1] of 40%.
For the compound `CCCCNS(=O)(=O)OC[C@@]12OC[C@H]3OC(C)(C)O[C@H]3[C@@H]1OC(C)(C)O2`, the Block is 0% with Mus musculus [4] and 80% in the assay on Mus musculus [1].
As for `CC1(C)O[C@@H]2[C@@H](CC[C@@]3(COS(N)(=O)=O)CCC[C@@H]23)O1`, in the assay on Mus musculus [1], the Block worked out at 0%.
Still for that read-out and setting: to `NS(=O)(=O)OC[C@@]12CCCC[C@@H]1CCC2` belongs 0%.
In turn, `C[C@H]1O[C@@H]2[C@@H](CO[C@@]3(COS(N)(=O)=O)OC(C)(C)O[C@@H]23)O1` gave a Block in the assay with Mus musculus [1] of 0%.
Still for that read-out and setting: to `CC1(C)C[C@H]2[C@@H]3OC(C)(C)O[C@@H]3CC[C@@]2(COS(N)(=O)=O)C1` belongs 0%.
The same measure, in the same setting: to `CC1(C)O[C@H]2[C@@H]3OCO[C@@H]3CO[C@@]2(COS(N)(=O)=O)O1` belongs 0%; to `CC1(C)O[C@H]2[C@@H]3OS(=O)(=O)O[C@@H]3CO[C@@]2(COS(=O)(=O)N2CCN(Cc3ccccc3)CC2)O1`, 0%; to `NS(=O)(=O)OC[C@@]12OC[C@H]3O[C@@H](c4ccccc4)O[C@H]3[C@@H]1O[C@H](c1ccccc1)O2`, 0%.
`CC1(C)O[C@H]2[C@@H]3OC4(CCCC4)O[C@@H]3CO[C@@]2(COS(N)(=O)=O)O1` registered a Block in the assay on Mus musculus [1] of 0%.
In the case of `CC1(C)O[C@H]2[C@@H]3OS(=O)(=O)O[C@@H]3CO[C@@]2(COS(=O)(=O)N2CCCCC2)O1`, the Block in the assay on Mus musculus [1] amounted to 0%.
In the case of `CCO[C@@H]1[C@H](OCC)CO[C@@]2(COS(N)(=O)=O)OC(C)(C)O[C@@H]12`, the Block is listed as 40% with Mus musculus [2] and 0% with Mus musculus [1].
In the case of `CN(C[C@@]12OC[C@H]3OC(C)(C)O[C@H]3[C@@H]1OC(C)(C)O2)S(N)(=O)=O`, the Block in the assay with Mus musculus [1] is 0%.
On the same count and under the same terms, to `CC1(C)O[C@H]2[C@@H]3OS(=O)(=O)O[C@@H]3CO[C@@]2(COC(N)=O)O1` belongs 0%.
The same measure, in the same setting: to `CC1(C)O[C@@H]2[C@@H](CO[C@@]3(COS(C)(=O)=O)OC(C)(C)O[C@@H]23)O1` belongs 0%.
Take `CC1(C)O[C@H]2CCCO[C@@]2(COS(N)(=O)=O)O1`: the Block with Mus musculus [2] was 100%; with Mus musculus [1] it was 0%.
Take `CC1(C)O[C@@H]2[C@@H](CO[C@@]3(CCS(N)(=O)=O)OC(C)(C)O[C@@H]23)O1`: in the assay on Mus musculus [1], the Block is reported as 0%.
The same measure, in the same setting: to `NS(=O)(=O)OC[C@]12CCC[C@H]1[C@@H]1OS(=O)(=O)O[C@@H]1CC2` belongs 0%; to `NS(=O)(=O)OC[C@@]12OC[C@H]3OC4(CCCCC4)O[C@H]3[C@@H]1OC1(CCCCC1)O2`, 0%.
Take `CC[C@H]1O[C@@H]2[C@@H](CO[C@@]3(COS(N)(=O)=O)OC(C)(C)O[C@@H]23)O1`: the Block with Mus musculus [1] came out at 90%; in the assay on Mus musculus [5], 10%.
Compound `CC[C@@]1(C)O[C@@H]2[C@@H](CO[C@@]3(COS(N)(=O)=O)OC(C)(C)O[C@@H]23)O1` yielded a Block in the assay with Mus musculus [1] of 90%.
As to `CC1(C)O[C@H]2[C@@H]3OS(=O)(=O)O[C@@H]3CO[C@@]2(COS(=O)(=O)n2ccnc2)O1`, the Block with Mus musculus [6] was determined as 100%; in the assay with Mus musculus [4], 0%.
The compound `CC1(C)O[C@H]2C=CCO[C@@]2(COS(N)(=O)=O)O1` came in with a Block in the assay with Mus musculus [2] of 0%.
With `Cc1ccc(S(=O)(=O)N=S2(=O)O[C@@H]3[C@@H](CO[C@@]4(COS(N)(=O)=O)OC(C)(C)O[C@@H]34)O2)cc1` (stereo partly specified), the Block in the assay with Mus musculus [2] is on record as 80%.
`CC1(C)O[C@H]2[C@@H]3O[C@@H]3CO[C@@]2(COS(N)(=O)=O)O1` registered a Block with Mus musculus [1] of 30%.
For `CCNS(=O)(=O)OC[C@@]12OC[C@H]3OC(C)(C)O[C@H]3[C@@H]1OC(C)(C)O2`, the values for the Block in the assay on Mus musculus [1] and in the assay on Mus musculus [5] were 90% and 0%, respectively.
Consider `C[C@@H]1O[C@@H]2[C@@H](CO[C@@]3(COS(N)(=O)=O)OC(C)(C)O[C@@H]23)O1`, for which the Block in the assay with Mus musculus [4] came out at 0%; with Mus musculus [1], 100%.
In the case of `NS(=O)(=O)OC[C@@]12OC[C@H]3OS(=O)(=O)O[C@H]3[C@@H]1OC1(CCCCC1)O2`, the Block with Mus musculus [2] came out at 10%; in the assay on Mus musculus [1], 0%.
The corresponding values for `Cc1ccc(S(=O)(=O)/N=S2\O[C@@H]3[C@@H](CO[C@@]4(COS(N)(=O)=O)OC(C)(C)O[C@@H]34)O2)cc1` (stereo partly specified) are 75% and 0%.
In the case of `CO[C@@H]1[C@H](OC)CO[C@@]2(COS(N)(=O)=O)OC(C)(C)O[C@@H]12`, the Block in the assay on Mus musculus [1] was 0%.
Take `CC1(C)O[C@H]2[C@@H]3O[C@H](C(C)(C)C)O[C@@H]3CO[C@@]2(COS(N)(=O)=O)O1`: in the assay with Mus musculus [1], the Block is 0%.
On the same count and under the same terms, to `CC1(C)O[C@@H]2[C@@H](CO[C@@]3(CNS(N)(=O)=O)OC(C)(C)O[C@@H]23)O1` belongs 0%.
`CCC1(CC)O[C@H]2[C@@H]3OS(=O)(=O)O[C@@H]3CO[C@@]2(COS(N)(=O)=O)O1`: the Block was 100% in the assay with Mus musculus [6] and 0% in the assay with Mus musculus [4].
Compound `CC1(C)O[C@H]2[C@H](Br)[C@@H](Br)CO[C@@]2(COS(N)(=O)=O)O1` displayed a 50% effective dose (ED50) in the assay on Mus musculus [3] of 21 mg/kg. Besides, the Block in the assay on Mus musculus [4] came to 0%; with Mus musculus [1], 100%.
For `CC1(C)O[C@@H]2[C@@H](CO[C@@]3(COS(=O)(=O)NCc4ccccc4)OC(C)(C)O[C@@H]23)O1`, the Block in the assay on Mus musculus [1] was found to be 0%.
`CC1(C)O[C@H]2[C@@H]3OCCO[C@@H]3CO[C@@]2(COS(N)(=O)=O)O1`: the Block with Mus musculus [1] came to 0%.
Regarding `CB1O[C@@H]2[C@@H](CO[C@@]3(COS(N)(=O)=O)OC(C)(C)O[C@@H]23)O1`, the values for the Block in the assay on Mus musculus [2] and with Mus musculus [1] were 50% and 0%, respectively.
Compound `CC1(C)O[C@H]2[C@@H]3O[C@](C)(C(C)(C)C)O[C@@H]3CO[C@@]2(COS(N)(=O)=O)O1` showed a Block with Mus musculus [1] of 0%.
Take `CSC(=O)O[C@H]1CO[C@@]2(COS(N)(=O)=O)OC(C)(C)O[C@H]2[C@@H]1I`: it took a dose of 30 mg/kg to reach the 50% effect level with Mus musculus [3] (ED50). In addition, the Block in the assay with Mus musculus [4] amounted to 0%; with Mus musculus [1], 90%.
`NS(=O)(=O)OC[C@]12CCC[C@H]1[C@@H]1C[C@@H]1CC2` yielded a Block with Mus musculus [1] of 0%.
Same read-out and setting: to `CC1(C)O[C@@H]2[C@@H](CO[C@@]3(CCCOS(N)(=O)=O)OC(C)(C)O[C@@H]23)O1` belongs 0%.
As for `CC1(C)O[C@H]2[C@@H]3O[C@H](c4ccccc4)O[C@@H]3CO[C@@]2(COS(N)(=O)=O)O1`, the Block in the assay with Mus musculus [1] was determined as 20%; with Mus musculus [5] it was 0%.
`CCO[C@@H]1O[C@@H]2[C@@H](CO[C@@]3(COS(N)(=O)=O)OC(C)(C)O[C@@H]23)O1`: the Block in the assay with Mus musculus [1] was 0%.
Still for that read-out and setting: to `CC1(C)O[C@@H]2[C@@H](CO[C@@]3(CCOS(N)(=O)=O)OC(C)(C)O[C@@H]23)O1` belongs 0%; to `CC1(C)O[C@H]2[C@@H]3OB(c4ccccc4)O[C@@H]3CO[C@@]2(COS(N)(=O)=O)O1`, 0%.
For `COc1ccc(NS(=O)(=O)OC[C@@]23OC[C@H]4OS(=O)(=O)O[C@H]4[C@@H]2OC(C)(C)O3)cc1`, the Block in the assay on Mus musculus [1] came out at 0%.
As to `COC1(OC)O[C@@H]2[C@@H](CO[C@@]3(COS(N)(=O)=O)OC(C)(C)O[C@@H]23)O1`, the Block in the assay on Mus musculus [1] amounted to 0%.
As to `CC1(C)O[C@H]2[C@@H]3OS(=O)(=O)O[C@@H]3CO[C@@]2(COS(=O)(=O)N=[N+]=[N-])O1`, the results for the Block in the assay on Mus musculus [4] and in the assay on Mus musculus [5] were 0% and 100%, respectively.
On to `CCC(OS(N)(=O)=O)[C@@]12OC[C@H]3OC(C)(C)O[C@H]3[C@@H]1OC(C)(C)O2` (stereo partly specified), for which the Block with Mus musculus [1] stood at 0%.
On to `CC1(C)O[C@H]2[C@@H]3OC(=O)O[C@@H]3CO[C@@]2(COS(N)(=O)=O)O1`, for which the Block in the assay on Mus musculus [2] is on record as 70%; with Mus musculus [1], 0%.

(Values after ChEMBL document CHEMBL1131331, “Structure-activity studies on anticonvulsant sugar sulfamates related to topiramate. Enhanced potency with cyclic sulfate derivatives” (J Med Chem, 1998).)
